From ChEMBL document CHEMBL2176955, “Discovery of the macrocycle 11-(2-pyrrolidin-1-yl-ethoxy)-14,19-dioxa-5,7,26-triaza-tetracyclo[19.3.1.1(2,6).1(8,12)]heptacosa-1(25),2(26),3,5,8,10,12(27),16,21,23-decaene (SB1518), a potent Janus kinase 2/fms-like tyrosine kinase-3 (JAK2/FLT3) inhibitor for the treatment of myelofibrosis and …” (J Med Chem, 2011)
pIC50: −log10 of the molar value.

Tests used:
[1] = tested on: Mus musculus; assay: Toxicity in athymic BALB/c nude mouse allografted with mouse BA/F3 cells harboring JAK2 V617F mutant assessed as body weight loss at 75 mg/kg, po administered twice daily for 13 consecutive days starting from day 4 post challenge relative to control; type: organism-based, BaF3; parameters: dose 75 mg/kg, route oral; details: in vivo
[2] = tested on: Mus musculus; assay: Toxicity in athymic BALB/c nude mouse xenografted with human MV4-11 cells harboring FLT3 ITD assessed as body weight loss at 50 to 100 mg/kg, po qd administered for 21 consecutive days measured up to 55 days relative to control; type: organism-based; parameters: dose 50-100 mg/kg, route oral; details: in vivo, 1320 h
How it was run: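 Female BALB/c nude mice implanted subcutaneously in right flank with 1 × 10⁷ MV4-11 cells in Matrigel 1:1. At about 130 mm³, oral once-daily dosing at 25, 50 or 100 mg/kg (free base) for 21 days, 8–10 mice per group. Tumours followed to day 55 or 1000 mm³; body weight assessed at termination.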

[3] = tested on: MV4-11; assay: Antitumor activity against human MV4-11 cells harboring FLT3 ITD xenografted in athymic BALB/c nude mouse assessed as survival at 100 mg/kg, po qd administered for 21 consecutive days measured up to 55 days ( Rvb = 33 days ); type: functional
[4] = tested on: MV4-11; assay: Antitumor activity against human MV4-11 cells harboring FLT3 ITD xenografted in athymic BALB/c nude mouse assessed as survival at 50 mg/kg, po qd administered for 21 consecutive days measured up to 55 days ( Rvb = 33 days ); type: functional
[5] = tested on: MV4-11; assay: Antitumor activity against human MV4-11 cells harboring FLT3 ITD xenografted in athymic BALB/c nude mouse assessed as survival at 25 mg/kg, po qd administered for 21 consecutive days measured up to 55 days ( Rvb = 33 days ); type: functional
[6] = Half life in rat liver microsomes at 5 uM by LC/MS/MS analysis; type: ADME, Microsome
How it was run: (§1)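 Compound at 5 μM incubated at 37 °C with dog or rat liver microsomes (~0.87 mg/mL) in 50 mM potassium phosphate pH 7.4 with NADPH regenerating system.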

[7] = Half life in dog liver microsomes at 5 uM by LC/MS/MS analysis; type: ADME, Canis lupus familiaris, Microsome; how it was run: as §1
[8] = AUC ( 0 to 8 hrs) in Beagle dog at 3 mg/kg, po administered via gelatin capsule as single dose; type: ADME, organism-based, Canis lupus familiaris; parameters: time < 8 hr, dose 3 mg/kg, route oral; details: plasma
[9] = Terminal half life in Beagle dog at 3 mg/kg, po administered via gelatin capsule as single dose; type: ADME, organism-based, Canis lupus familiaris; parameters: dose 3 mg/kg, route oral; details: in vivo, read-out: beta t1/2 (converted)
[10] = Tmax in Beagle dog at 3 mg/kg, po administered via gelatin capsule as single dose; type: ADME, organism-based, Canis lupus familiaris; parameters: dose 3 mg/kg, route oral; details: in vivo
[11] = AUC (0 to 8 hrs) in Wistar rat at 10 mg/kg, po administered as single dose; type: ADME, organism-based; parameters: time < 8 hr, dose 10 mg/kg, route oral; details: plasma
[12] = Cmax in Beagle dog at 3 mg/kg, po administered via gelatin capsule as single dose; type: ADME, organism-based, Canis lupus familiaris; parameters: dose 3 mg/kg, route oral; details: in vivo
[13] = Terminal half life in Wistar rat at 10 mg/kg, po administered as single dose; type: ADME, organism-based; parameters: dose 10 mg/kg, route oral; details: in vivo, read-out: beta t1/2 (converted)
[14] = Cmax in Wistar rat at 10 mg/kg, po administered as single dose; type: ADME, organism-based; parameters: dose 10 mg/kg, route oral; details: in vivo
[15] = Terminal half life in BALB/c mouse at 30 mg/kg, po administered as single dose; type: ADME, organism-based; parameters: dose 30 mg/kg, route oral; details: in vivo, read-out: beta t1/2 (converted)
[16] = AUC (0 to 8 hrs) in BALB/c mouse at 30 mg/kg, po administered as single dose; type: ADME, organism-based; parameters: time < 8 hr, dose 30 mg/kg, route oral; details: plasma
[17] = Cmax in BALB/c mouse at 30 mg/kg, po administered as single dose; type: ADME, organism-based; parameters: dose 30 mg/kg, route oral; details: in vivo
[18] = Oral bioavailability in Wistar rat at 10 mg/kg, administered as single dose; type: ADME, organism-based; details: in vivo
[19] = Oral bioavailability in Beagle dog at 3 mg/kg, administered as single dose; type: ADME, organism-based, Canis lupus familiaris; details: in vivo
[20] = Plasma protein binding in mouse at 1000 ng/ml by LC/MS/MS analysis; type: ADME, cell-free; details: read-out: PPB (converted)
How it was run: (§2)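 Equilibrium dialysis of mouse, dog or human plasma spiked to 1000 ng/mL against PBS, 4 h at 37 °C. The buffer side was extracted with MTBE in triplicate and analysed by LC/MS/MS.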

[21] = Oral bioavailability in BALB/c mouse at 30 mg/kg, administered as single dose; type: ADME, organism-based; details: in vivo
[22] = Plasma protein binding in human at 1000 ng/ml by equilibrium dialysis assay; type: ADME, cell-free; details: read-out: PPB (converted); how it was run: as §2
[23] = Plasma protein binding in dog at 1000 ng/ml by LC/MS/MS analysis; type: ADME, cell-free, Canis lupus familiaris; details: read-out: PPB (converted); how it was run: as §2
[24] = Apparent permeability from apical to basolateral side in human Caco2 cells at 5 uM after 2 hrs by LC/MS analysis at pH 7.4; type: ADME, cell-based; details: Caco-2, pH 7.4
How it was run: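 Compound at 5 μM in HBSS (DMSO <1%) applied apically or basolaterally to 21–28 day Caco-2 monolayers, both sides pH 7.4. Both sides sampled at 2 h, LC/MS quantitation with 4-point calibration. Monolayer integrity checked by TEER (450–650 Ωcm²) and Lucifer Yellow.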

[25] = tested on: MV4-11; assay: Antiproliferative activity against human MV4-11 cells harboring FLT3 […] mutant assessed as cell viability after 48 hrs by Cell titer Glo assay; type: functional; details: MV4-11, 48 h
[26] = Antiproliferative activity against mouse BA/F3 cells harboring JAK2 V617F mutation assessed as cell viability after 48 hrs by Cell titer Glo assay; type: functional; details: BaF3, 48 h
[27] = biological target: CYP2D6 (Homo sapiens, UniProt P10635); assay: Inhibition of CYP2D6 in human liver microsomes assessed as decrease in formation of dextrorphan from dextromethorphan substrate at 5 uM after 30 mins by LC-MS/MS; type: ADME, Microsome; details: probe dextromethorphan
Chain of CYP2D6 (P10635 whole entry, canonical isoform): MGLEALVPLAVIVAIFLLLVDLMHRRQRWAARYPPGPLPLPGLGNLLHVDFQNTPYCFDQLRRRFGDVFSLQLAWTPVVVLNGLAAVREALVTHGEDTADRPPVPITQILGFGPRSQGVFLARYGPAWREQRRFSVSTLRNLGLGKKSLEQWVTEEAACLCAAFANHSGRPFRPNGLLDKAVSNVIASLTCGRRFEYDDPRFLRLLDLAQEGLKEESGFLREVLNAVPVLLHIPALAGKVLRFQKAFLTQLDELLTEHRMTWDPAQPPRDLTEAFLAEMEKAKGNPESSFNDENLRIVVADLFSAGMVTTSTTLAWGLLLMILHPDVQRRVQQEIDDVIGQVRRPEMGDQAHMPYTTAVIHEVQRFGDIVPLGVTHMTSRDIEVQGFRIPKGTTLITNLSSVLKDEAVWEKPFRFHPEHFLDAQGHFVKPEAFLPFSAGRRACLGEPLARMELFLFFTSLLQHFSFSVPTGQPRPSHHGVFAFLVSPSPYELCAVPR
How it was run: (§3)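 Human liver microsomes with 1 mM NADPH at 37 °C. Test compound at 0.05–25 μM (final DMSO 0.35%). Conditions per isoform: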

[28] = biological target: CYP3A4 (Homo sapiens, UniProt P08684); assay: Inhibition of CYP3A4 in human liver microsomes assessed as decrease in formation of 1-hydroxymidazolam from midazolam substrate at 5 uM after 5 mins by LC-MS/MS; type: ADME, Microsome; details: probe midazolam; how it was run: as §3
Chain of CYP3A4 (P08684 whole entry): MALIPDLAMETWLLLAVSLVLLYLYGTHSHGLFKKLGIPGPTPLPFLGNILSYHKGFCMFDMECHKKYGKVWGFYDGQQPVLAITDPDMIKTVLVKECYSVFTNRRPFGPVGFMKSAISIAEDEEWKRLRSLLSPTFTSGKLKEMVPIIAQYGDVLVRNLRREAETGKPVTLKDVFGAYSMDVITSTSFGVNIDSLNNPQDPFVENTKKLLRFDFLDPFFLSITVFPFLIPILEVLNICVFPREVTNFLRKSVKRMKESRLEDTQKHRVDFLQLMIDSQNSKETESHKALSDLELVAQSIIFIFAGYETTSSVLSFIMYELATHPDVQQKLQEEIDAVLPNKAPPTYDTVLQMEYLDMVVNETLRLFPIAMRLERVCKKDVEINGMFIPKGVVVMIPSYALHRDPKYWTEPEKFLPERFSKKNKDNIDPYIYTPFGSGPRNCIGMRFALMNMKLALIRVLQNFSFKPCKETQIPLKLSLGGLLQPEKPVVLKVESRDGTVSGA

[29] = biological target: Cytochrome P450 2C19 (Homo sapiens, UniProt P33261); assay: Inhibition of CYP2C19 in human liver microsomes assessed as decrease in formation of 4-hydroxymephenytoin from mephenytoin substrate after 60 mins by LC-MS/MS; type: ADME, Microsome; how it was run: as §3
Chain of Cytochrome P450 2C19 (P33261 whole entry): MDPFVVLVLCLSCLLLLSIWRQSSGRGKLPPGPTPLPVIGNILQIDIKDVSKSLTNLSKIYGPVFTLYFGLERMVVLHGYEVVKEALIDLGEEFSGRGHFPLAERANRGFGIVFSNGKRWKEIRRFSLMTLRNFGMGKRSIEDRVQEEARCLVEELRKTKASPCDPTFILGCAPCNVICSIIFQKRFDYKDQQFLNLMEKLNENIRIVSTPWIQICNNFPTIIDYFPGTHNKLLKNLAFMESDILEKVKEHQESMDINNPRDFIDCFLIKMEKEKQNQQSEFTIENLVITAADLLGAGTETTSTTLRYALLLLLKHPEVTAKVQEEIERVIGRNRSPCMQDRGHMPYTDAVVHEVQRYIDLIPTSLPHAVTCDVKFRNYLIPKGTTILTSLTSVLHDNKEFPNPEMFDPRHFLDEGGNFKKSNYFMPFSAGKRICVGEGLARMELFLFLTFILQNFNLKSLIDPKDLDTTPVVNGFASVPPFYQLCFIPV

[30] = biological target: Cytochrome P450 2C9 (Homo sapiens, UniProt P11712); assay: Inhibition of CYP2C9 in human liver microsomes assessed as decrease in formation of 4-hydroxytolbutamide from tolbutamide substrate after 60 mins by LC-MS/MS; type: ADME, Microsome; how it was run: as §3
Chain of Cytochrome P450 2C9 (P11712 whole entry): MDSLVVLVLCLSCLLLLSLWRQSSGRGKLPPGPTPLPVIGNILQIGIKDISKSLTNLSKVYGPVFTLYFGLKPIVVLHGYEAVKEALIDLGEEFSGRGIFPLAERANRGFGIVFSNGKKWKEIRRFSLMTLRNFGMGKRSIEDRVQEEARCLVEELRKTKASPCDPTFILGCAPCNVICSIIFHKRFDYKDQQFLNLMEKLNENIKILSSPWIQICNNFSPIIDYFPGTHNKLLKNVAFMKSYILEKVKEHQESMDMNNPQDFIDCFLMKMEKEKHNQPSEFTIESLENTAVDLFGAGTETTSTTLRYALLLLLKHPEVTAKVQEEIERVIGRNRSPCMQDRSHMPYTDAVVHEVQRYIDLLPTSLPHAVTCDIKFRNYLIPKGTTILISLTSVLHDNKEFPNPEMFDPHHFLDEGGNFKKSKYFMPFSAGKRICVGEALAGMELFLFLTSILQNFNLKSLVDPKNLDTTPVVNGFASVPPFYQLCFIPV

[31] = biological target: T1, Cytochrome P450 1A2 (Homo sapiens, UniProt P05177); assay: Inhibition of CYP1A2 in human liver microsomes assessed as decrease in formation of resorufin from ethoxyresorufin substrate after 5 mins by LC-MS/MS; type: ADME, Microsome; how it was run: as §3
T1 sequence (P05177 whole entry): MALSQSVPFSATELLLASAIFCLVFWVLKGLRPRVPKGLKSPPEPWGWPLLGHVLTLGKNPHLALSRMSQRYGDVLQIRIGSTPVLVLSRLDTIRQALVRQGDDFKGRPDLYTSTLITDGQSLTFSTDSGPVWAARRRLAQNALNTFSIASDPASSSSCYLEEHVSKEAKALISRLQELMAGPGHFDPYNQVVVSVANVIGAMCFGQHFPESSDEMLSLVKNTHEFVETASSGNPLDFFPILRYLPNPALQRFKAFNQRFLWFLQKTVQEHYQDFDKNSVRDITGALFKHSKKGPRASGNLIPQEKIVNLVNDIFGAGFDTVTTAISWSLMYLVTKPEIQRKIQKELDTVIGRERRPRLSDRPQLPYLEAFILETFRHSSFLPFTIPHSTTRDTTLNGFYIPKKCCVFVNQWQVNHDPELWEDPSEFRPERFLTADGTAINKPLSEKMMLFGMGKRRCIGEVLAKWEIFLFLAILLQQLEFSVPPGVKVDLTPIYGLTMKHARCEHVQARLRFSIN

[32] = biological target: Non-receptor tyrosine-protein kinase TYK2 (Homo sapiens, UniProt P29597); assay: Inhibition of recombinant TYK2
Chain of Non-receptor tyrosine-protein kinase TYK2 (P29597 whole entry): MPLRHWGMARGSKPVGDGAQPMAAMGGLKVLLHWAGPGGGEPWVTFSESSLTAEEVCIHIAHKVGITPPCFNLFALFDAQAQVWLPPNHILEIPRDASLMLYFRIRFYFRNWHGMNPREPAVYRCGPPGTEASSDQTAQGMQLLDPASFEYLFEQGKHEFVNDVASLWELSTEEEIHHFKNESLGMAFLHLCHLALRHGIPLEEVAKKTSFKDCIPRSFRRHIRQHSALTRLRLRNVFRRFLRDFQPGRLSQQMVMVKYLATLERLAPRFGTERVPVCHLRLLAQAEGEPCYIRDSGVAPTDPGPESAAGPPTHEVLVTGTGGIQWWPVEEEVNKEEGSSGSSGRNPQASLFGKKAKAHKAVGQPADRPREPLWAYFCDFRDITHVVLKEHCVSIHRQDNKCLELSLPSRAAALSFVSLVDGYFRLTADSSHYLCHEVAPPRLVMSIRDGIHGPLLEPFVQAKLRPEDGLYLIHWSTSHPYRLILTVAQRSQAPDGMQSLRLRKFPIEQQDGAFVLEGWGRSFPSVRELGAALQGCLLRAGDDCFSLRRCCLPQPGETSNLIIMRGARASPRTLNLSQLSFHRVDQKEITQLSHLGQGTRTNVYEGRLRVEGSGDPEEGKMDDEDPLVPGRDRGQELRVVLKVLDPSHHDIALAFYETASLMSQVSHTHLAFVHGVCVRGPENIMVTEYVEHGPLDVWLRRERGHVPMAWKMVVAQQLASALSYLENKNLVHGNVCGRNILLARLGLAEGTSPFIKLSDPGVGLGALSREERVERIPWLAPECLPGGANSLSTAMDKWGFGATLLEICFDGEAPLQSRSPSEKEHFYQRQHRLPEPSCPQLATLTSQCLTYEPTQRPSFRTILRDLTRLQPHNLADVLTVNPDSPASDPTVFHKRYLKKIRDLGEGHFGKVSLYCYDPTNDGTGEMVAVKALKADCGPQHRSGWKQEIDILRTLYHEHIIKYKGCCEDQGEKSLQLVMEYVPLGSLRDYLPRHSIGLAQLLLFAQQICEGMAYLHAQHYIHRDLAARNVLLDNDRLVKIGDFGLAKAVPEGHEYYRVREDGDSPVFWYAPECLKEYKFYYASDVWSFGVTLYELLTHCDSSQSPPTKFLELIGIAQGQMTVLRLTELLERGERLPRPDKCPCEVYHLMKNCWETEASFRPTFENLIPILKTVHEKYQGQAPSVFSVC

[33] = biological target: Tyrosine-protein kinase JAK1 (Homo sapiens, UniProt P23458); assay: Inhibition of recombinant JAK1 using Poly (Glu,Ala,Tyr) as substrate after 2 hrs by luminescence assay
Chain of Tyrosine-protein kinase JAK1 (P23458 whole entry): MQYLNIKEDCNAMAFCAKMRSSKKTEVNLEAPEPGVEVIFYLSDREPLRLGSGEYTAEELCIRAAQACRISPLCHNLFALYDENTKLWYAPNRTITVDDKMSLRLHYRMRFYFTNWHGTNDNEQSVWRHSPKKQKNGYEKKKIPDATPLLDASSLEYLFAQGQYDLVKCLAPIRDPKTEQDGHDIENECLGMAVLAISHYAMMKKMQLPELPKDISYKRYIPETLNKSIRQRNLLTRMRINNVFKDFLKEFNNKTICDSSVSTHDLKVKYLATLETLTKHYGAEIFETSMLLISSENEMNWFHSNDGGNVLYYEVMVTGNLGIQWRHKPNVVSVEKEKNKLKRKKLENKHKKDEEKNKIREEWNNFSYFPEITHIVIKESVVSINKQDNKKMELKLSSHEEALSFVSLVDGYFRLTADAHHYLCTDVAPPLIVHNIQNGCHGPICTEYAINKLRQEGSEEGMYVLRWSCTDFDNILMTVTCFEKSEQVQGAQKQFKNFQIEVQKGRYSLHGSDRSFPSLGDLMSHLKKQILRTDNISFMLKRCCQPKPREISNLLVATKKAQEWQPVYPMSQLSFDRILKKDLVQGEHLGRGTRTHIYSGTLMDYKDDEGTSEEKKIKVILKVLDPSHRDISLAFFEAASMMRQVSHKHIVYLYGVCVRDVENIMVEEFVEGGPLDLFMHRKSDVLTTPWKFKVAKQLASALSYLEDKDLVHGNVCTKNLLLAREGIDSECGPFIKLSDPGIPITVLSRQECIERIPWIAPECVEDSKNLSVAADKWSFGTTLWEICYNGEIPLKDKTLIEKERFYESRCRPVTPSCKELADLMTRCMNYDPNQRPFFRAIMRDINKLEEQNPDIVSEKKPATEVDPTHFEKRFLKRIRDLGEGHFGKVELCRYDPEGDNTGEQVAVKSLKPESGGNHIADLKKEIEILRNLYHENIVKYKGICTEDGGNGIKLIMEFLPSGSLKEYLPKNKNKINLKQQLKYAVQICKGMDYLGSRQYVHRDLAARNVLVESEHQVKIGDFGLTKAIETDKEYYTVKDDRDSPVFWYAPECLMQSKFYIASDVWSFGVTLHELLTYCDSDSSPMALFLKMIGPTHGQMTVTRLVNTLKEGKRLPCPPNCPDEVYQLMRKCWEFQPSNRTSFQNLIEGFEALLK
How it was run: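 Luciferase-coupled ATP-depletion luminescence assay in 50 mM Hepes pH 7.5 with MgCl₂, MnCl₂, BGP, DTT and orthovanadate, 2 h at room temperature. Conditions per target: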

[34] = biological target: Cyclin-dependent kinase 2/cyclin A (Homo sapiens, UniProt P24941); assay: Inhibition of recombinant CDK2/Cyclin A using RbinG as substrate after 2 hrs by luminescence assay; type: protein-complex assay
[35] = in vitro; details: PAMPA
[36] = physchem; details: phosphate buffer saline, pH 7
[37] = tested on: Mus musculus; assay: Toxicity in athymic BALB/c nude mouse allografted with mouse BA/F3 cells harboring JAK2 V617F mutant assessed as body weight loss at 75 and 150 mg/kg, po administered twice daily for 13 consecutive days starting from day 4 post challenge relative to control; details: in vivo
[38] = Antitumor activity against mouse BA/F3 cells harboring JAK2 V617F mutant allografted in athymic BALB/c nude mouse assessed as normalization of liver weight at 150 mg/kg, po bid administered on day 4 post inoculation for 13 consecutive days measured on day 13 relative to vehicle-treated control; type: functional, BaF3
How it was run: (§4)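 Female BALB/c nude mice given 2 × 10⁶ Ba/F3-JAK2 V617F cells by tail vein in serum-free medium. Oral dosing twice daily at 75 or 150 mg/kg (free base) from day 4 for 13 days, 8 mice per group, 4 naive baseline mice. Spleens and livers weighed at sacrifice; ANOVA with Dunnett's test.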

[39] = Antitumor activity against mouse BA/F3 cells harboring JAK2 V617F mutant allografted in athymic BALB/c nude mouse assessed as normalization of spleen weight at 150 mg/kg, po bid administered on day 4 post inoculation for 13 consecutive days measured on day 13 relative to vehicle-treated control; type: functional, BaF3; how it was run: as §4

SMILES: C1=N/C2=N/c3ccc(OCCN4CCCC4)c(c3)COC/C=C/COCc3cccc(c3)C(=C1)N2 (mixture of isomers) [PACRITINIB]
- Activity [1]: Non-toxic
- Activity [2]: Non-toxic
- Survival [3]: 55 days
- Survival [4]: 55 days
- Survival [5]: 35 days
- half-life at 5 µM [6]: 0.3 h
- half-life at 5 µM [7]: 0.683 h
- AUC(0-t) at 8 h [8]: 53 ng·h/mL
- half-life [9]: 3.4 h
- Tmax [10]: 2 h
- AUC(0-t) at 8 h [11]: 599 ng·h/mL
- Cmax [12]: 11.5 ng/mL
- half-life [13]: 5.7 h
- Cmax [14]: 114 ng/mL
- half-life [15]: 0.84 h
- AUC(0-t) at 8 h [16]: 399 ng·h/mL
- Cmax [17]: 292 ng/mL
- bioavailability [18]: 10%
- bioavailability [19]: 24%
- fraction unbound at 1000 ng/ml [20]: 0.0059
- bioavailability [21]: 39%
- fraction unbound at 1000 ng/ml [22]: 0.0012
- fraction unbound at 1000 ng/ml [23]: 0.0037
- Papp A→B at 2 h, 5 µM [24]: 16 ×10⁻⁶ cm/s
- GI50 [25]: 47 nM
- GI50 [26]: 160 nM
- inhibition at 0.5 h, 5 µM [27]: 20%
- inhibition at 5 min, 5 µM [28]: 20%
- pIC50 [29]: < 5.30
- pIC50 [30]: < 5.30
- pIC50 [31]: < 5.30
- pIC50 [32]: 7.30
- pIC50 [33]: 5.89
- pIC50 [34]: 5.41
- Papp at 5 h, 1 µM [35]: 9.3 ×10⁻⁶ cm/s
- solubility [36]: > 150 µg/mL
- Activity [37]: Non-toxic

SMILES: C1=CCOCc2cc(ccc2OCCN2CCCC2)Nc2nccc(n2)-c2cccc(c2)COC1.Cl (mixture of isomers)
- Activity [38]: 99%
- Activity [39]: 42%
